Data on three molecules can be found in ChEMBL document CHEMBL1142087 (Antimicrob Agents Chemother, 2007).

Some results are limits rather than exact numbers.

The nature of data set [1]: Cytotoxicity against MDCK cells. The data set is classed as cell-based, Canis lupus familiaris. The following applies: dog. In outline: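 MDCK cells in MEM were exposed to eight test concentrations in half-log10 steps at 37°C. Untreated toxicity and normal-medium controls were included. CC50 was taken as the 50% cytotoxic concentration. Results are from two to five experiments.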

In data set [2] the test system is Mus musculus. The data set is described as follows: Effect on weight change in BALB/c mouse at 100 mg/kg/day, po qid measured after 18 hrs of final treatment. The data set is classed as ADME, organism-based. Also on record: route oral. The following applies: in vivo. In outline: (§1)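 Uninfected toxicity-control BALB/c mice, 3 per dose, were dosed orally on the same schedule as infected groups. Each mouse was weighed before treatment and 18 h after the last dose. Weight change is the difference. Mice were watched for overt toxicity and death for 21 days.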

Data set [3] has as its system Mus musculus. The data set is described as follows: Effect on weight change in BALB/c mouse at 33 mg/kg/day, po qid measured after 18 hrs of final treatment. Format: ADME, organism-based. Also on record: route oral. The following applies: in vivo. The essentials: as §1
Data set [4] deals with Mus musculus. Kind of data set: Toxicity in BALB/c mouse assessed as survival at 300 mg/kg/day, po once daily. Format: organism-based. Also on record: route oral. The following applies: in vivo. In outline:
(§2)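 Uninfected female BALB/c toxicity controls (18–21 g), 3 mice per dose, were run in parallel with the infection studies and received 5-day oral treatment. Body weight was taken before treatment and 18 h after the last dose.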

The subject of data set [5] is Mus musculus. Kind of data set: Toxicity in BALB/c mouse assessed as survival at 100 mg/kg/day, po once daily. The data set is classed as organism-based. Also on record: route oral. The following applies: in vivo. The essentials: as §2
For data set [6], the system named is Mus musculus. Kind of data set: Toxicity in BALB/c mouse assessed as survival at 30 mg/kg/day, po once daily. Format: organism-based. Also on record: route oral. The following applies: in vivo. The essentials: as §2
Data set [7] has as its system Mus musculus. The data set is described as follows: Toxicity in BALB/c mouse assessed as survival at 10 mg/kg/day, po once daily. The data set is classed as organism-based. Also on record: route oral. The following applies: in vivo. The essentials:
as §2

Data set [8] has as its system Mus musculus. Kind of data set: Toxicity in BALB/c mouse assessed as survival at 3 mg/kg/day, po once daily. Format: organism-based. Also on record: route oral. The following applies: in vivo. The essentials: as §2
Data set [9] relates to Mus musculus. Kind of data set: Effect on weight change in BALB/c mouse at 300 mg/kg/day, po once daily for 5 days measured after 18 hrs of final treatment. The data set is classed as ADME, organism-based. Also on record: route oral. The following applies: in vivo. The essentials:
as §1

The test system of data set [10] is Mus musculus. The data set is described as follows: Effect on weight change in BALB/c mouse at 100 mg/kg/day, po once daily for 5 days measured after 18 hrs of final treatment. The data set is classed as ADME, organism-based. Also on record: route oral. The following applies: in vivo. The essentials: as §1
The test system of data set [11] is Mus musculus. The data set is described as follows: Effect on weight change in BALB/c mouse at 30 mg/kg/day, po once daily for 5 days measured after 18 hrs of final treatment. Format: ADME, organism-based. Also on record: route oral. The following applies: in vivo. The essentials:
as §1

The test system of data set [12] is Mus musculus. Kind of data set: Effect on weight change in BALB/c mouse at 10 mg/kg/day, po once daily for 5 days measured after 18 hrs of final treatment. Format: ADME, organism-based. Also on record: route oral. The following applies: in vivo. The essentials:
as §1

Data set [13] relates to Mus musculus. Kind of data set: Effect on weight change in BALB/c mouse at 3 mg/kg/day, po once daily for 5 days measured after 18 hrs of final treatment. Format: ADME, organism-based. Also on record: route oral. The following applies: in vivo. In outline:
as §1

Data set [14] relates to Mus musculus. The data set is described as follows: Toxicity in BALB/c mouse assessed as survival at 300 mg/kg/day, po qid for 5 days. The following applies: in vivo, 120 h. Format: organism-based. Also on record: route oral. The essentials: as §2
Data set [15] has as its system Mus musculus. The data set is described as follows: Toxicity in BALB/c mouse assessed as survival at 100 mg/kg/day, po qid for 5 days. The data set is classed as organism-based. Also on record: route oral. The following applies: in vivo, 120 h. The essentials:
as §2

The test system of data set [16] is Mus musculus. The data set is described as follows: Toxicity in BALB/c mouse assessed as survival at 33 mg/kg/day, po qid for 5 days. The data set is classed as organism-based. Also on record: route oral. The following applies: in vivo, 120 h. The essentials: as §2
Data set [17] deals with Mus musculus. The data set is described as follows: Effect on weight change in BALB/c mouse at 300 mg/kg/day, po qid measured after 18 hrs of final treatment. Format: ADME, organism-based. Also on record: route oral. The following applies: in vivo. The essentials: as §1
For data set [18], the system named is Mus musculus. The data set is described as follows: Toxicity in BALB/c mouse assessed as survival at 300 mg/kg/day, po twice daily. Format: organism-based. Also on record: route oral. The following applies: in vivo. The essentials: as §2
Data set [19] has as its system Mus musculus. The data set is described as follows: Toxicity in BALB/c mouse assessed as survival at 100 mg/kg/day, po twice daily. Format: organism-based. Also on record: route oral. The following applies: in vivo. The essentials:
as §2

The test system of data set [20] is Mus musculus. The data set is described as follows: Toxicity in BALB/c mouse assessed as survival at 30 mg/kg/day, po twice daily. Format: organism-based. Also on record: route oral. The following applies: in vivo. In outline:
as §2

Data set [21] concerns Mus musculus. Kind of data set: Toxicity in BALB/c mouse assessed as survival at 10 mg/kg/day, po twice daily. The data set is classed as organism-based. Also on record: route oral. The following applies: in vivo. The essentials:
as §2

For data set [22], the system named is Mus musculus. The data set is described as follows: Toxicity in BALB/c mouse assessed as survival at 3 mg/kg/day, po twice daily. The following applies: in vivo. Also on record: route oral. The data set is classed as organism-based. In outline:
as §2

The subject of data set [23] is Mus musculus. The data set is described as follows: Effect on weight change in BALB/c mouse at 300 mg/kg/day, po twice daily for 5 days measured after 18 hrs of final treatment. The data set is classed as ADME, organism-based. Also on record: route oral. The following applies: in vivo. In outline: as §1
Data set [24] has as its system Mus musculus. Kind of data set: Effect on weight change in BALB/c mouse at 100 mg/kg/day, po twice daily for 5 days measured after 18 hrs of final treatment. The data set is classed as ADME, organism-based. Also on record: route oral. The following applies: in vivo. The essentials:
as §1

The subject of data set [25] is Mus musculus. The data set is described as follows: Effect on weight change in BALB/c mouse at 30 mg/kg/day, po twice daily for 5 days measured after 18 hrs of final treatment. The following applies: in vivo. The data set is classed as ADME, organism-based. Also on record: route oral. The essentials:
as §1

Data set [26] has as its system Mus musculus. The data set is described as follows: Effect on weight change in BALB/c mouse at 10 mg/kg/day, po twice daily for 5 days measured after 18 hrs of final treatment. Format: ADME, organism-based. Also on record: route oral. The following applies: in vivo. In outline:
as §1

Data set [27] concerns Mus musculus. Kind of data set: Effect on weight change in BALB/c mouse at 3 mg/kg/day, po twice daily for 5 days measured after 18 hrs of final treatment. The data set is classed as ADME, organism-based. Also on record: route oral. The following applies: in vivo. The essentials:
as §1

Data set [28] relates to Influenza A virus. The data set is described as follows: Inhibition of influenza A virus (A/duck/Minnesota/1525/1981 (H5N1)) replication in MDCK cells by virus yield reduction assay. The data set is classed as functional.
Data set [29] deals with Influenza A virus. The data set is described as follows: Inhibition of Influenza A virus (A/gull/Pennsylvania/4175/83 (H5N1)) replication in MDCK cells by virus yield reduction assay. Format: functional.

Turning to `NC(=O)c1nc(F)c[nH]c1=O` [FAVIPIRAVIR], in [1], the CC50 is more than 641 µM. For the same molecule, the Activity is given as 1.1 g with Mus musculus [2]; 0.2 g in the data set on Mus musculus [3]; “Non-toxic” with Mus musculus [4]; “Non-toxic” in the data set on Mus musculus [5]; “Non-toxic” in the data set on Mus musculus [6]; “Non-toxic” in the data set on Mus musculus [7]. The Activity entry in the data set on Mus musculus [8] is “Non-toxic”; in the data set on Mus musculus [9], 0.4 g; in the data set on Mus musculus [10], 0.4 g; in the data set with Mus musculus [11], 0.7 g; with Mus musculus [12], 0.6 g; in the data set with Mus musculus [13], 0.3 g. Besides, the Activity result with Mus musculus [14] is on record as “Non-toxic”; in the data set with Mus musculus [15], “Non-toxic”; in the data set with Mus musculus [16], “Non-toxic”; in the data set on Mus musculus [17], 0.6 g; in the data set with Mus musculus [18] it was “Non-toxic”; in the data set on Mus musculus [19] it was “Non-toxic”. Besides, the Activity entry in the data set with Mus musculus [20] is reported as “Non-toxic”; with Mus musculus [21], “Non-toxic”; with Mus musculus [22] it was “Non-toxic”; with Mus musculus [23], 0.2 g; in the data set on Mus musculus [24], 1 g; in the data set on Mus musculus [25], 0.1 g. Besides, the Activity amounted to 0.1 g with Mus musculus [26] and 0.8 g in the data set with Mus musculus [27].

For `NC(=O)c1ncn([C@@H]2O[C@H](CO)[C@@H](O)[C@H]2O)n1` [RIBAVIRIN], the figures for the EC90 in the data set with Influenza A virus [28] and in the data set on Influenza A virus [29] were 20.1 µM and 32 µM, respectively. In [1], this molecule came in with a CC50 of 2340 µM.

For the molecule `CC(=O)N[C@H]1[C@H]([C@H](O)[C@H](O)CO)OC(C(=O)O)=C[C@@H]1NC(=N)N` [ZANAMIVIR], the EC90 amounted to 0.96 µM in the data set with Influenza A virus [28] and 1.23 µM in the data set with Influenza A virus [29]. In data set [1], this molecule had a CC50 of more than 3610 µM.
